The test system of one experiment is MDA-MB-231. Put plainly: Antiproliferative activity against human MDA-MB-231 cells after 72 hrs by SRB assay. It is filed as functional, cell-based. The note with it: MDA-MB-231, 72 h. The gist of the method: (§1)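 Cells seeded at 4000−12 000 per well, density set by the line's doubling time. Compounds were added in DMSO, at most 0.1% v/v. After 72 h exposure, attached cells were fixed with 10% TCA, stained with 0.04% SRB, and the dye was solubilised in 10 mM Tris base. KB-VIN was maintained in 100 nM VIN.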

Another experiment has as its system A549. Put plainly: Antiproliferative activity against human A549 cells after 72 hrs by SRB assay. The following applies: A549, 72 h. It is filed as functional, cell-based. The procedure, abridged:
as §1

Experiment [1] is described as follows: Antiproliferative activity against human KBVIN cells after 72 hrs by SRB assay. It is filed as functional, cell-based. The procedure, abridged:
(§2)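 Cells seeded at 4000−12 000 per well, density set by the line's doubling time. Compounds were added in DMSO, at most 0.1% v/v. After 72 h exposure, attached cells were fixed with 10% TCA, stained with 0.04% SRB, and the dye was solubilised in 10 mM Tris base. Absorbance read at 515 nm. IC50 is 50% reduction relative to untreated cells, averaged over at least three independent experiments in duplicate. KB-VIN was maintained in 100 nM VIN.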

In a further experiment the test system is MCF7. Put plainly: Antiproliferative activity against human MCF7 cells after 72 hrs by SRB assay. It is filed as functional, cell-based. The following applies: MCF7, 72 h. The gist of the method: as §2
Another experiment relates to KB. Put plainly: Antiproliferative activity against human KB cells after 72 hrs by SRB assay. It is filed as functional, cell-based. The gist of the method:
as §1

The species entered for experiment [2] is Homo sapiens. Put plainly: Induction of DNA double strand breaks in human KBVIN cells assessed as increase in gamma-H2AX positive nuclei at 20 uM after 24 hrs by DAPI staining-based confocal fluorescence microscopic method. It is filed as cell-based. The gist of the method: (§3)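 KB-VIN cells on chamber slides were dosed 24 h after seeding and treated for 24 h, with 0.1% DMSO as control. Cells were fixed in ice-cold 4% paraformaldehyde/PBS and permeabilised with 0.5% Triton X-100. Staining used mouse anti-α-tubulin with FITC secondary, rabbit anti-γ-H2AX with Alexa Fluor 546 secondary, and DAPI for nuclei. Stacked confocal images were examined.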

For experiment [3], the species on record is Homo sapiens. Put plainly: Induction of morphological changes of microtubule in human KBVIN cells at 20 uM after 24 hrs by DAPI staining-based confocal fluorescence microscopic method. It is filed as cell-based. The gist of the method: as §3
For experiment [4], the system named is KBVIN. Put plainly: Cell cycle arrest in human KBVIN cells assessed as increase in cell levels at sub G1 phase at 20 uM after 48 hrs by propidium iodide staining-based flow cytometric method. It is filed as functional. The gist of the method:
(§4)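 KB-VIN cells were seeded 24 h before dosing, then exposed for 24 or 48 h, with 0.1% DMSO as the vehicle control. DNA content was stained with propidium iodide and cell-cycle distribution (sub-G1, S, G2/M) analysed by flow cytometry. Experiments were repeated at least three times.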

Experiment [5] has as its system KBVIN. The experiment can be described thus: Cell cycle arrest in human KBVIN cells assessed as accumulation at S phase at 20 uM after 24 to 48 hrs by propidium iodide staining-based flow cytometric method. It is filed as functional. The procedure, abridged: as §4
Experiment [6] is filed under the species Homo sapiens. Put plainly: Induction of DNA double strand breaks in human KBVIN cells assessed as increase in gamma-H2AX positive nuclei after 24 hrs by DAPI staining-based confocal fluorescence microscopic method. It is filed as cell-based. The gist of the method:
(§5)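 KB-VIN cells on chamber slides 24 h, then compound (0.3 and 3.0 µM) or 0.1% DMSO for 24 h. Fixed in ice-cold 4% paraformaldehyde/PBS, permeabilised with 0.5% Triton X-100. Stained with mouse anti-α-tubulin (FITC secondary), rabbit anti-γ-H2AX (Alexa Fluor 546 secondary) and DAPI. Imaged by confocal microscopy as stacked images.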

Experiment [7] is filed under the species Homo sapiens. The experiment can be described thus: Induction of morphological changes of microtubule in human KBVIN cells at 3 uM after 24 hrs by DAPI staining-based confocal fluorescence microscopic method. It is filed as cell-based. The procedure, abridged: as §5
Experiment [8] deals with KBVIN. Put plainly: Cell cycle arrest in human KBVIN cells at 0.3 uM after 24 hrs by propidium iodide staining-based flow cytometric method. It is filed as functional. The procedure, abridged: (§6)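 KB-VIN (P-gp-overexpressing MDR KB subline, maintained with 100 nM vincristine) seeded 24 h before treatment. Compound exposure 24 or 48 h, vehicle 0.1% DMSO; 5-FU and CA-4 (10 nM, 24 h) served as S and G2/M arrest controls. DNA content read by propidium iodide staining and flow cytometry. Experiments repeated at least three times.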

The test system of experiment [9] is KBVIN. The experiment can be described thus: Cell cycle arrest in human KBVIN cells assessed as accumulation at sub-G1 phase at 0.3 uM after 48 hrs by propidium iodide staining-based flow cytometric method. It is filed as functional. The procedure, abridged: as §6
For experiment [10], the system named is KBVIN. The experiment can be described thus: Cell cycle arrest in human KBVIN cells assessed as accumulation at S phase at 3 to 10 uM after 24 to 48 hrs by propidium iodide staining-based flow cytometric method. It is filed as functional. The procedure, abridged:
as §6

Experiment [11] concerns KBVIN. Put plainly: Induction of apoptosis in human KBVIN cells assessed as nuclear fragmentation at 0.3 to 3 uM after 24 hrs by DAPI staining-based confocal fluorescence microscopic method. It is filed as functional, cell-based. The procedure, abridged: as §5

Molecules are shown by their SMILES. The source made the active and inactive calls. The calls are words filed in the database; no cut-off is given here.

The text below walks through data of ChEMBL document CHEMBL4004815, “(-)-Neocaryachine, an Antiproliferative Pavine Alkaloid from Cryptocarya laevigata, Induces DNA Double-Strand Breaks” (J Nat Prod, 2017).

For `COc1cc2c(cc1O)[C@@H]1Cc3cc(OC)c(OC)cc3[C@H](C2)N1C`, the IC50 (in the experiment with MDA-MB-231; in the experiment with A549; in experiment [1]; in the experiment on MCF7; with KB) was more than 40 µM each time.
For the molecule `CN1[C@H]2Cc3cc4c(cc3[C@@H]1Cc1cc3c(cc12)OCO3)OCO4` [ESCHOLTZINE], the IC50 in the experiment on MDA-MB-231 turned out to be 26.1 µM; with A549, 8.71 µM; in experiment [1], 19.8 µM; in the experiment on MCF7, 26.6 µM; in the experiment on KB, 17 µM. For the same molecule, the result in the experiment filed under Homo sapiens [2], in the experiment filed under Homo sapiens [3] and with KBVIN [5] was inactive. The result with KBVIN [4] was Active.
Take `COc1cc2c(cc1O)C[C@H]1c3cc4c(cc3C[C@@H]2N1C)OCO4`: the IC50 with MDA-MB-231 amounted to 5.71 µM; in the experiment with A549, 3.98 µM; in experiment [1] it was 5.91 µM; in the experiment with MCF7, 7.42 µM; in the experiment on KB, 5.49 µM.
For the molecule `C[N+]1([O-])[C@H]2Cc3cc4c(cc3[C@@H]1Cc1cc3c(cc12)OCO3)OCO4` (some centres not stated), the IC50 with MDA-MB-231 was 41 µM; with A549, 29.3 µM; in experiment [1] it was more than 40 µM; with MCF7, more than 40 µM; in the experiment on KB, 35.5 µM.
For the molecule `CC(=O)O[C@H]1C(=O)[C@@]2(C)[C@H]([C@H](OC(=O)c3ccccc3)[C@]3(O)C[C@H](OC(=O)[C@H](O)[C@@H](NC(=O)c4ccccc4)c4ccccc4)C(C)=C1C3(C)C)[C@]1(OC(C)=O)CO[C@@H]1C[C@@H]2O` [PACLITAXEL], the results for the IC50 (in experiment [1]; in the experiment on MCF7) were 1.93 µM and 0.0104 µM, respectively.
In the case of `COc1ccc2c(c1O)[C@@H]1Cc3cc4c(cc3[C@H](C2)N1C)OCO4`, in the experiment filed under Homo sapiens [6], the Activity entry is “Dose-dependent effect”. The outcome in the experiment filed under Homo sapiens [7], in the experiment with KBVIN [9], in the experiment on KBVIN [10] and in the experiment on KBVIN [11] was Active. The IC50 in the experiment with MDA-MB-231 came out at 0.264 µM; in the experiment on A549 it was 0.064 µM; in experiment [1], 0.241 µM; in the experiment on MCF7, 0.413 µM; with KB, 0.228 µM. Also, in the experiment with KBVIN [8], the outcome was inactive.
